Data published in the M2OR odorant receptor database.
Changes are numbered by the printed parent chain.

Assays:
Conditions in all cases: stereoisomer not certain
[1] = system: T1, O2T11
T1 sequence (whole entry): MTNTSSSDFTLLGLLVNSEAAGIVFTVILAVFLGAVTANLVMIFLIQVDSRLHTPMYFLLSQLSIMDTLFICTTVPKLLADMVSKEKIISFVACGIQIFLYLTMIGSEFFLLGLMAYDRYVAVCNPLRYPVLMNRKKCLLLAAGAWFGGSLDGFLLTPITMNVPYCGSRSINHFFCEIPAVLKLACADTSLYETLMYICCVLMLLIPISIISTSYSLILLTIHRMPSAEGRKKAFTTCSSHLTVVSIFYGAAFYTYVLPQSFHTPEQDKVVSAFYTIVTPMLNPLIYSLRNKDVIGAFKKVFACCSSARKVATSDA
Procedure, shortened: (§1)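 Transient luciferase assays in mammalian cell lines were common, though methods varied by source. The values come from published papers and their supplementary material, with extra details from the original authors when needed. Responsive refers to a measured signal the original authors judged statistically different from baseline, and non-responsive (inactive) to the remainder.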

[2] = system: T2, O2T27 L36V V134D
T2 sequence (whole entry): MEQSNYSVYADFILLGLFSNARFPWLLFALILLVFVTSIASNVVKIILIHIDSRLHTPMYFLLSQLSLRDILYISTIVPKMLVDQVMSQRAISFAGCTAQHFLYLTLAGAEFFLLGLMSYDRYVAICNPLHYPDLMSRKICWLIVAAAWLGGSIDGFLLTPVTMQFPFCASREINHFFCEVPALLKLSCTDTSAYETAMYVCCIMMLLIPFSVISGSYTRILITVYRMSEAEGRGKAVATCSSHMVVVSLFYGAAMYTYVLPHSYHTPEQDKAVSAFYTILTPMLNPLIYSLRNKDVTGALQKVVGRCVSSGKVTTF
Procedure, shortened: as §1

[3] = system: T3, O2T29 Q24R
T3 sequence (whole entry): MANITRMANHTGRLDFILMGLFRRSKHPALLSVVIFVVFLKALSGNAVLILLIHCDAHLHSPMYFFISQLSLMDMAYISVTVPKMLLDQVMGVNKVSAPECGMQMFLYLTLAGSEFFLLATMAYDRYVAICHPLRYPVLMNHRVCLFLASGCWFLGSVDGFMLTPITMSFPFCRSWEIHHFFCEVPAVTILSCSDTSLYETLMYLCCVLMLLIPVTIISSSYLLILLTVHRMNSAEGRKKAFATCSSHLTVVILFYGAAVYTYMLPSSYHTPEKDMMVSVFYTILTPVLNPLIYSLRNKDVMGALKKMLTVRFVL
Procedure, shortened: as §1

[4] = system: T4, O2T33 A169V
T4 sequence (whole entry): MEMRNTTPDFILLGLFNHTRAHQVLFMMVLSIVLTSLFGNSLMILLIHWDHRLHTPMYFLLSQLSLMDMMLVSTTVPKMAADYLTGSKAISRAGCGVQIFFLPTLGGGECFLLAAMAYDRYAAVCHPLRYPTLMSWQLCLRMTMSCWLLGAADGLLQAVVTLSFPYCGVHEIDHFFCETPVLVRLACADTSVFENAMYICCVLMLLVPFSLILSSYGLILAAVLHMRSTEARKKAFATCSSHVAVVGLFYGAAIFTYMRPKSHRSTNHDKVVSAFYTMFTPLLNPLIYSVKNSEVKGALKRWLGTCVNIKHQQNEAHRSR
Procedure, shortened: as §1

[5] = system: T5, O2T33 G297E I309L
T5 sequence (whole entry): T4 sequence (whole entry) with V169A, G297E, I309L
Procedure, shortened: as §1

[6] = system: T6, O2T34 Q6P R267P
T6 sequence (whole entry): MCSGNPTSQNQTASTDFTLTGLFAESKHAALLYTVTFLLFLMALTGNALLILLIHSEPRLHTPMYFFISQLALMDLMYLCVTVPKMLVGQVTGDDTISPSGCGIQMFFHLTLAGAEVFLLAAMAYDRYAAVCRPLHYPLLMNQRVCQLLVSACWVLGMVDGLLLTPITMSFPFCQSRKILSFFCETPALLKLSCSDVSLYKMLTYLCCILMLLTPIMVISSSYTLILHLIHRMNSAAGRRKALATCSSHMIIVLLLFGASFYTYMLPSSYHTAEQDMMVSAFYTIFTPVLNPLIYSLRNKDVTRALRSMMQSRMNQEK
Procedure, shortened: as §1

[7] = system: T7, O2T34 R267P
T7 sequence (whole entry): T6 sequence (whole entry) with P6Q
Procedure, shortened: as §1

[8] = system: T8, O4A47
T8 sequence (whole entry): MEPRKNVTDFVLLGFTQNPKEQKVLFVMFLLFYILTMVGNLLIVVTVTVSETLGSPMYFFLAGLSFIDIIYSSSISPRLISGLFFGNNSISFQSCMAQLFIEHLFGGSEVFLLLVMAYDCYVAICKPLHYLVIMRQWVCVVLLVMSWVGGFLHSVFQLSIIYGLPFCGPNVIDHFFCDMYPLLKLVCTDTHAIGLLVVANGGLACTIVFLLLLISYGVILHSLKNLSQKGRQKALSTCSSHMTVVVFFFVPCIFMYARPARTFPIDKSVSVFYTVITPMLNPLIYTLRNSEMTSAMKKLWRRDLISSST
Procedure, shortened: as §1

[9] = system: O4C46 S240F C252Y K288R
Procedure, shortened: as §1

[10] = system: T9, O4F15 A272T
T9 sequence (whole entry): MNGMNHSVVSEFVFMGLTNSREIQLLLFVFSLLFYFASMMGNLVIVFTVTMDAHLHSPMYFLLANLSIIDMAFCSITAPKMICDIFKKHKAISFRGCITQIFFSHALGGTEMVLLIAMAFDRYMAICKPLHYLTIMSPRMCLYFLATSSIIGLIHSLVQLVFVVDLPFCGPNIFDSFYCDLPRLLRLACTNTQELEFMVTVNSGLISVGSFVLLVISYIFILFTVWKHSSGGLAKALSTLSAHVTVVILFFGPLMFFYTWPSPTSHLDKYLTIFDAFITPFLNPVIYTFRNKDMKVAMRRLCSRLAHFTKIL
Procedure, shortened: as §1

[11] = system: T10, O4F15 S149F
T10 sequence (whole entry): T9 sequence (whole entry) with S149F, T272A
Procedure, shortened: as §1

[12] = system: T11, O4F17
T11 sequence (whole entry): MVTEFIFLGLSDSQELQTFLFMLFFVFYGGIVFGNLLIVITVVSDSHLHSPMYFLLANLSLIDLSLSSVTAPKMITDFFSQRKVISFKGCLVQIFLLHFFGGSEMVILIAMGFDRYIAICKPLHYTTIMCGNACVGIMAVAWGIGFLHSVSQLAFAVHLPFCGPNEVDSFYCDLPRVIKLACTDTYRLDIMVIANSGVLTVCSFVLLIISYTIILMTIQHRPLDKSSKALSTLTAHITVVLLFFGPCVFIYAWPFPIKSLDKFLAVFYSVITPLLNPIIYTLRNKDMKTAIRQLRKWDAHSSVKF
Procedure, shortened: as §1

[13] = system: T12, O4F17; remark: listed apart in the source
T12 sequence (whole entry): T11 sequence (whole entry) with E15G, Q293R
Procedure, shortened: as §1

[14] = system: T13, O4F21 F44L
T13 sequence (whole entry): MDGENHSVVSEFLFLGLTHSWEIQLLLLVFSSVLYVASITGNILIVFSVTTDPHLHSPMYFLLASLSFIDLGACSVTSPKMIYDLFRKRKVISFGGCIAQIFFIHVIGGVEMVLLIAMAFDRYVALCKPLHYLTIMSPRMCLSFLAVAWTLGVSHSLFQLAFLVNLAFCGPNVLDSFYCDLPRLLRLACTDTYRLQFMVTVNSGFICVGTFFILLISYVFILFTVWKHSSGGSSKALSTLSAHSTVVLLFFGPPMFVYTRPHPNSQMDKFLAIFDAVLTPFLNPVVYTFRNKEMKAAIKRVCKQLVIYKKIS
Procedure, shortened: as §1

[15] = system: T14, O51A7 E8D
T14 sequence (whole entry): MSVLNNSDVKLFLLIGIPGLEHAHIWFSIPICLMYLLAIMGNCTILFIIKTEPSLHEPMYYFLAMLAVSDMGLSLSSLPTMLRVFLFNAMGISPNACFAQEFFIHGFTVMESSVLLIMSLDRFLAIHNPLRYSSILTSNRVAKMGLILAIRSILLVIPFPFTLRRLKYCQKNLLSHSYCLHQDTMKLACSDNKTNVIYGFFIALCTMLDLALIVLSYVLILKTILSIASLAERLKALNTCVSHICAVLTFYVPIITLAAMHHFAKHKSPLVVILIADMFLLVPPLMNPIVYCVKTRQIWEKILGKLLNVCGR
Procedure, shortened: as §1

[16] = system: T15, O51B2 C120R C209S P283S
T15 sequence (whole entry): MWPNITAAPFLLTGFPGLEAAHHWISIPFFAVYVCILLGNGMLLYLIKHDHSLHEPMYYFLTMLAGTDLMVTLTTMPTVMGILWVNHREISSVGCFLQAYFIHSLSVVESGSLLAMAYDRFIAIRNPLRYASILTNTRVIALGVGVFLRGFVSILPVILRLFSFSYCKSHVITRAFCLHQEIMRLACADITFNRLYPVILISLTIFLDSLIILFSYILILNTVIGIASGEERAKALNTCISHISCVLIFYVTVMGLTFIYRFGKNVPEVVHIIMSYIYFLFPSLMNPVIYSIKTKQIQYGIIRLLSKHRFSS
Procedure, shortened: as §1

[17] = system: T16, O51B4 M147T
T16 sequence (whole entry): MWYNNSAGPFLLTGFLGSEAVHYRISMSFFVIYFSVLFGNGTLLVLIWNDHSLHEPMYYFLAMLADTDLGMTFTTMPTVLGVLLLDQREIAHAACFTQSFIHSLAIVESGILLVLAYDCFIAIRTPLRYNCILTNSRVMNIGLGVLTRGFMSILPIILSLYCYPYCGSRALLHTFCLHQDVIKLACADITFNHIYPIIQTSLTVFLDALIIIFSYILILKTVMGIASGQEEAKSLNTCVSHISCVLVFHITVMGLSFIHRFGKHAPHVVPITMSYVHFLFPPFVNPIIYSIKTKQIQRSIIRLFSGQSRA
Procedure, shortened: as §1

[18] = system: T17, O51B4
T17 sequence (whole entry): T16 sequence (whole entry) with V36I
Procedure, shortened: as §1

[19] = system: T18, O51B5 G5S I102T P160L
T18 sequence (whole entry): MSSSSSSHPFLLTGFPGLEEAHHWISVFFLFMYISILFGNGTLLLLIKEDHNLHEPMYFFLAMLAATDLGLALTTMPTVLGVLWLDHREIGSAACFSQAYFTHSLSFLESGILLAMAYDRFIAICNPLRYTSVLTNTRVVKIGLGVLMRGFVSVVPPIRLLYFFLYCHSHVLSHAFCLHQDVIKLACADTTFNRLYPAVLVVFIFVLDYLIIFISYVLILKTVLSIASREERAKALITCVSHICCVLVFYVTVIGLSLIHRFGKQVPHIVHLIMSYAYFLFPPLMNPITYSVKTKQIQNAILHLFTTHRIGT
Procedure, shortened: as §1

[20] = system: T19, O51D1 I89V
T19 sequence (whole entry): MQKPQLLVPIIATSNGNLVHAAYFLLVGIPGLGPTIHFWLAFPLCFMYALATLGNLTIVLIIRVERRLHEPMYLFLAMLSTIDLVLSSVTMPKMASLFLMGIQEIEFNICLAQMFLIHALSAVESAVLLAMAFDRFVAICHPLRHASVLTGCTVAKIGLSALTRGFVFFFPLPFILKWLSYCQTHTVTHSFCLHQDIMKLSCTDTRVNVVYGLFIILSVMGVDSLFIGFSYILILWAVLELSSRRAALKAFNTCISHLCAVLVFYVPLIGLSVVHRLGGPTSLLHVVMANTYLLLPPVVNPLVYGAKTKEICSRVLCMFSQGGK
Procedure, shortened: as §1

Measured: odorant receptor agonist call;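 note: active if original authors judged signal statistically different from baseline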

Cc1cnc(C)c(C)n1
inactive: [1] | [2] | [3] | [4] | [5] | [6] | [7] | [8] | [9] | [10] | [11] | [12] | [13] | [14] | [15] | [16] | [17] | [18] | [19] | [20]

CCCCCCC=CCCC=O
inactive: [1] | [2] | [3] | [4] | [5] | [6] | [7] | [8] | [9] | [12] | [13] | [14] | [15] | [16] | [17] | [18] | [19] | [20]

CC1=C(O)C(=O)OC1C (stereo not drawn)
inactive: [1] | [2] | [3] | [4] | [5] | [6] | [7] | [8] | [9] | [10] | [11] | [12] | [13] | [14] | [15] | [16] | [17] | [18] | [19] | [20]

CCC1OC(=O)C(O)=C1C (stereo not drawn)
inactive: [1] | [2] | [3] | [4] | [5] | [6] | [7] | [8] | [9] | [10] | [11] | [12] | [13] | [14] | [15] | [16] | [17] | [18] | [19] | [20]

CC1=NC(C)C(C)S1 (stereo not drawn)
inactive: [1] | [2] | [3] | [4] | [5] | [6] | [7] | [8] | [9] | [10] | [11] | [12] | [13] | [14] | [15] | [16] | [17] | [18] | [19] | [20]

CC1=C(O)C(=O)C(C)O1 (stereo not drawn)
inactive: [1] | [2] | [3] | [4] | [5] | [6] | [7] | [8] | [9] | [10] | [11] | [12] | [13] | [14] | [15] | [16] | [17] | [18] | [19] | [20]

CCC1OC(C)=C(O)C1=O (stereo not drawn)
inactive: [1] | [2] | [3] | [4] | [5] | [6] | [7] | [8] | [9] | [10] | [11] | [12] | [13] | [14] | [15] | [16] | [17] | [18] | [19] | [20]

CCCC(S)CCOC(C)=O (stereo not drawn)
inactive: [1] | [2] | [3] | [4] | [5] | [6] | [7] | [8] | [9] | [10] | [11] | [12] | [13] | [14] | [15] | [16] | [17] | [18] | [19] | [20]
